Compound activity (PubChem BioAssay)
Shown are actives, neighbours in structure and some others; about 3.7% of the full set was active somewhere.
AHR act: AHR activators, primary screen, cell-based, luminescence, luciferase reporter, human; AHR-responsive luciferase reporter cells; activation, % at 5 µM; 2.5% of 320,000 active; in the data active = activation above about 47%
SR-BI uptake up: activators of SR-BI mediated DiI-HDL uptake, primary screen, ldlA[mSR-BI] CHO cells, DiI fluorescence | activation, % at 12.5 µM | AID 504775, 2011 | 0.096% of 320,000 active | 3 h; 100 = double the neutral-control signal;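 active = mean replicate activation of at least 60% and every replicate at or above 60%; inconclusive = mean or all-replicate condition met, but not both; inactive = mean below 60% and not all replicates reaching 60%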
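system = CHO ldlA[mSR-BI] cells, LDL receptor-null, SR-BI overexpressing | medium = Ham's F12 with 0.5% BSA, HEPES 25 mM, pH 7.4 | probe or stimulus = DiI-HDL 10 µg/mL | compound dosing = single-point compound dose | incubation = compound exposure 3 h, 37 °C | technique = DiI fluorescence, bottom read | read-out = cell-associated DiI fluorescence as measure of HDL uptake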
JMJD2C inh: inhibitors of GASC-1 histone demethylase, primary screen, biochemical, fluorescence, DELFIA europium; Lysine-specific demethylase 4C (Homo sapiens), Q9H3R0; GST-JMJD2C(1-420) H3K9me3 demethylation; inhibition, % at 2.35 µM; 0.069% of 330,000 active; AID 2099, 2009;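 active = more than half of a compound's replicate wells show inhibition beyond 50%, single wells judged on their own value; inconclusive = some, but no more than half, of replicates pass 50% inhibition; inactive = no replicate passes 50% inhibition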;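 note: signal counts dimethyl H3K9 product captured on neutravidin plate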
Target sequence (Q9H3R0 1-420 limits assumed): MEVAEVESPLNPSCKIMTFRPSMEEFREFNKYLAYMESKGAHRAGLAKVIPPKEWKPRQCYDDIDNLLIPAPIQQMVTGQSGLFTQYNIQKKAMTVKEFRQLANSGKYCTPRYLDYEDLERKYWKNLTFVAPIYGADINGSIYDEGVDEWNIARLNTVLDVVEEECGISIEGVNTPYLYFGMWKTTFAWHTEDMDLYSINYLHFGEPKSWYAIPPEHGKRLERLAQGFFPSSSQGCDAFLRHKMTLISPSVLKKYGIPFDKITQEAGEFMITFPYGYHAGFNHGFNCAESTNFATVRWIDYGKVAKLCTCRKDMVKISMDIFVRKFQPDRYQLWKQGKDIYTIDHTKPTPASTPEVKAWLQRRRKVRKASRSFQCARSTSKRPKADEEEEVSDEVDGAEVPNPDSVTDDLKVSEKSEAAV
FXN GAA850 act: FXN promoter activators, primary screen, cell-based, luciferase luminescence, HEK293 lucGAA850. 0.56% of 360,000 active. AID 540364, 2011. HEK293 lucGAA850 FXN promoter luciferase reporter, 24 h; percent of 10 µM SAHA response. activation, % at 6 µM;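 active = activation above the average of all compounds screened plus 3 SD, cutoff fixed separately per campaign, cut at about 7.5% in these data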
SR-BI HDL uptake: inhibitors of SR-BI mediated HDL lipid uptake, primary screen, ldlA[mSR-BI] cells, fluorescence, single point; Scavenger receptor class B member 1 (Mus musculus), Q61009; ldlA[mSR-BI] CHO cells, DiI-HDL uptake fluorescence, 3 h; inhibition, % at 12.5 µM; 0.96% of 320,000 active;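 active = mean replicate inhibition of at least 70% and a set share of replicates each scoring 70 or more; inconclusive = meets just one of the two criteria; inactive = fails both criteria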
A number is an active result; 0 = inactive; ? = inconclusive; - = no result given.

SMILES	AHR act	SR-BI uptake up	JMJD2C inh	FXN GAA850 act	SR-BI HDL uptake
CCOc1ccc(CNC(=O)CN2C(=O)CSc3ccc(S(=O)(=O)N4CCOCC4)cc32)cc1	-	-	-	0	-
C/C(=N\NC(=O)CCC(=O)N/N=C(\C)c1ccc(C)o1)c1ccc(C)o1	74	-	0	0	-
O=C(O)CN1C(=O)/C(=C\c2ccccc2OCc2ccc(Cl)cc2)SC1=S	59	0	0	0	0
CCCOC(=O)c1ccc(NC(=O)c2cc(=O)[nH]c3ccccc23)cc1	0	-	0	0	-
Cc1ccc(N=Nc2c(C)[nH]n(C(N)=S)c2=O)cc1C	51	0	0	0	0
COc1ccccc1C(=O)NC(=O)COC(=O)C1CC1C (configuration not stated)	0	0	0	0	0
COC(=O)[C@]1(C)N[C@H](CN(C)C(=O)Nc2ccccc2)[C@@H]2C(=O)N(C)C(=O)[C@@H]21	0	0	0	0	0
Cc1c(C(=O)NC2=NCCS2)oc2ccccc12	64	0	0	0	0
COc1ccc(NC(=O)CCCSc2ccccc2)cc1	0	0	0	0	0
O=c1c2cc(Br)ccc2[nH]c(=S)n1Cc1ccccn1	67	0	0	0	0
CCN1C(C)=C(C)S/C1=C1\SC(=S)N(N)C1=O	0	0	0	0	0
CCCCn1c(N)c(-c2nc3ccccc3s2)c2c([N+](=O)[O-])nn(CC)c(=O)c21	0	0	0	0	0
CC(C)c1ccc(CN(C)C(=O)c2ccc(S(=O)(=O)NCc3ccco3)cc2)cc1	0	0	-	0	0
CCC(=O)Nc1ccc(OCc2nc3ccccc3s2)cc1	58	0	0	0	0
Cc1cc(NCCCn2ccnc2)n2nc(C)c(-c3ccccc3)c2n1	112.1	0	0	0	0
Cc1ccc(C)c(N2CCN(C(=O)CN(C)S(=O)(=O)c3cnc[nH]3)CC2)c1	0	0	0	0	0
O=[N+]([O-])c1ccccc1/C=C/C=N/n1c(-c2ccc(Cl)cc2)n[nH]c1=S	60.5	0	0	0	0
COc1ccc(C)cc1NC(=O)C(OC(=O)C1CC1)c1ccccc1 (configuration not stated)	55	0	0	0	0
CC(C)NC(=O)/C(=C/c1cn(-c2ccccc2)nc1-c1cccc([N+](=O)[O-])c1)NC(=O)c1ccccc1	0	0	0	0	0
O=C(Nc1ncc2c(n1)-c1ccccc1CC2)c1ccc(Cl)cc1	74.9	0	0	0	0
Cc1nc(C(=O)Nc2ccc(Cl)cc2)sc1C1(C)CC(c2cccc([N+](=O)[O-])c2)=NO1 (configuration not stated)	0	0	0	0	77
COc1cc(NC(=O)c2cccc(F)c2)cc(OC)c1OC	63.2	0	0	0	0
Cc1ccsc1C(=O)OCc1nc2ccccc2c(=O)[nH]1	56	0	103	0	0
CCC(C)NC(=O)CN1c2cccc3cccc(c23)S1(=O)=O (configuration not stated)	0	0	0	0	0
O=C(N/N=C/c1cc([N+](=O)[O-])ccc1O)C1CCCCC1	0	0	0	0	87.2
SMILES	AHR act	SR-BI uptake up	JMJD2C inh	FXN GAA850 act	SR-BI HDL uptake
Cc1noc(C)c1COc1ccc(C(=O)Nc2nnc(CC(C)C)s2)cc1	0	0	-	0	82
CCN(CC)C(=O)c1cc2c(=O)n3cccc(C)c3nc2s1	47.4	?	0	0	0
COC(=O)c1cccc(NC(=O)Cc2nc(-c3ccccc3)sc2-c2ccc(C)cc2)c1	0	0	0	0	71
COc1ccccc1/C=C/C=N/NC(=O)CCn1nnc2ccccc21	66	0	0	0	0
O=C(COC(=O)C1COc2ccccc2O1)Nc1ccc(Cl)cc1 (configuration not stated)	0	-	0	0	0
CCOC(=O)C(=O)NC12CC3CC(CC(C3)C1)C2	0	63	0	0	0
O=C(Nc1ccc(Cl)cc1)c1csc(-c2ccccc2)n1	97	0	0	0	0
COc1cccc(NC(=O)CCCNC(=O)Cn2cnc3sc(C)c(C)c3c2=O)c1	0	0	0	0	0
Cc1ccc(F)cc1NC(=O)CCc1c(C)nn(-c2ccc(N3CCCCC3)nn2)c1C	0	0	0	0	80.6
CCN(C(=O)COC(=O)/C=C/c1c(C)nn(-c2ccccc2)c1C)c1c(N)n(Cc2ccccc2)c(=O)[nH]c1=O	-	0	-	0	0
COc1ccc(NC(=O)c2cc(C3CC3)nc3c2cnn3C(C)C)cc1OC	0	0	0	0	74
O=[N+]([O-])c1cccc(-c2nc(-c3ccccc3)no2)c1	57.6	0	0	0	0
Cc1ccc(S(=O)(=O)Nc2c(NC3CCCCC3)c3ccccc3oc2=O)c(C)c1	0	0	0	0	0
COc1ccccc1C(=O)NC(=S)NNC(=O)c1sc2ccccc2c1Cl	0	0	0	0	0
N#C/C(=N\Nc1ccc(Br)cc1)C(=N)N1CCOCC1	56	0	0	0	0
O=C(NCc1ccc2c(c1)OCO2)c1cc(-c2ccccn2)nc2ccccc12	0	0	0	0	0
Cc1ccc(C)c(S(=O)(=O)N/N=C/c2ccc(N(C)C)cc2)c1	0	0	0	0	0
CC1=C(C)/C(=N\OS(=O)(=O)c2ccc(C)cc2)C=CC1=O	0	0	0	0	91
CCc1cc2ccc(OC)cc2nc1SCC(=O)NNC(=O)c1ccco1	52.6	0	0	0	0
Cc1cc2c(cc1C)C(c1ccccc1OC(C)C)CC(=O)N2 (configuration not stated)	52	0	0	0	0
COc1c2c(cc3oc(=O)c4c5ccc(O)cc5oc4c13)OC(C)(C)CC2	0	0	0	0	89.2
CN(c1ccc(OCC(=O)N2CCCCC2)cc1)S(=O)(=O)c1cccs1	0	0	64	0	0
Cn1c(CNc2ccccc2)nc2ccccc21	65	0	0	0	0
CC1CCCCC12NC(=O)N(CC(=O)N1CCN(S(=O)(=O)/C=C/c3ccccc3)CC1)C2=O (configuration not stated)	0	0	0	0	0
COc1ccc(N2CCN(CCNC(=O)Nc3ccc([N+](=O)[O-])cc3OC)CC2)cc1	-	0	0	0	76
SMILES	AHR act	SR-BI uptake up	JMJD2C inh	FXN GAA850 act	SR-BI HDL uptake
N#Cc1c(Nc2cccc(F)c2)sc2c(O)cc(=O)[nH]c12	0	0	0	0	0
COc1ccc(-c2cc(C(F)(F)F)c3c(n2)sc2c(O)cc(=O)[nH]c23)c(OC)c1	69.8	0	0	0	0
CCCOc1cccc(C(=O)NC(=S)Nc2cccc(NC(=O)c3ccccc3Cl)c2)c1	0	0	0	0	81.3
COc1ccc(C(=O)NCCS(=O)(=O)N2CCc3ccccc3C2)cc1OC	0	0	0	0	0
CC(C)C[C@@H](CN)NC(=O)c1nc[nH]c1C(=O)N[C@@H](C)C(=O)CNC[C@H](C)NC(=O)c1nc[nH]c1C(=O)N[C@@H](Cc1ccccc1)C(=O)O	-	0	-	0	0
c1ccc(-c2csc(Nc3cccnc3)n2)nc1	0	0	0	0	0
COc1ccc(-c2noc(-c3ccoc3C)n2)cc1	0	0	0	0	0
CC(C)(C)OC(=O)N[C@@H](C(=O)OC(C)(C)C)c1ccc(C(F)(F)F)cc1	0	0	0	0	0
CC(=O)Nc1cccc(Nc2nc(-c3ccccc3F)nc3ccccc23)c1	0	0	0	0	?
Cn1cccc1-c1cc(C(=O)N/N=C/c2ccccc2Cl)[nH]n1	0	0	0	0	0
Cc1ccc(CNC(=S)Nc2ccc(NS(=O)(=O)c3ccc(C)cc3)cc2)cc1	-	0	0	0	0
